From publication PMC3279955 (ACS chemical neuroscience, 2012)

Experiments:
Δ7 SMA KO mouse [1] = assay: Δ7 SMA KO mouse model: negative geotaxis test; format: in vivo; conditions: 75 mg/kg once a day
Δ7 SMA KO mouse [2] = assay: Δ7 SMA KO neonatal mouse model: survival, body weight, tolerability; format: in vivo
PKCβ2 = PKCβ2 (Homo sapiens, UniProt P05771); assay: Kinase inhibition assay; format: biochemical
GSK-3 = GSK-3 inhibition in the presence of 10 µM ATP; format: biochemical; conditions: read-out: GSK-3 IC50; tested in the presence of 10 µM ATP
[3] = tested on: human SMA patient fibroblasts; assay: SMN protein level in SMA patient fibroblasts by western blot; format: cell-based; conditions: 72 h
Procedure, shortened: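 Fibroblasts from SMA patients were exposed to test compound (20, 25 or 30 μM) or DMSO vehicle for 72 h. SMN protein was assessed by Western blot and quantified from three separate experiments.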

Δ7 SMA KO mouse [4] = assay: Δ7 SMA KO mouse model: tube test; format: in vivo; conditions: 75 mg/kg once a day; postnatal day 6, 8, 10 and 12
[5] = tested on: primary immature cortical neurons; assay: Oxidative stress; format: cell-based
Procedure, shortened: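 Primary cortical neurons were exposed to test compound (20 μM) with or without homocysteic acid (HCA, 5 mM), which depletes glutathione. Survival was read by MTT assay after 48 h and expressed as percent of the no-inhibitor control, mean ± SEM. Live/dead staining with calcein AM and ethidium homodimer was done in parallel.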

[6] = tested on: human SMA patient fibroblasts; conditions: commercially available GSK-3 inhibitors; cited from earlier work

Chain of PKCβ2 (P05771 1-673 isoform P05771-2): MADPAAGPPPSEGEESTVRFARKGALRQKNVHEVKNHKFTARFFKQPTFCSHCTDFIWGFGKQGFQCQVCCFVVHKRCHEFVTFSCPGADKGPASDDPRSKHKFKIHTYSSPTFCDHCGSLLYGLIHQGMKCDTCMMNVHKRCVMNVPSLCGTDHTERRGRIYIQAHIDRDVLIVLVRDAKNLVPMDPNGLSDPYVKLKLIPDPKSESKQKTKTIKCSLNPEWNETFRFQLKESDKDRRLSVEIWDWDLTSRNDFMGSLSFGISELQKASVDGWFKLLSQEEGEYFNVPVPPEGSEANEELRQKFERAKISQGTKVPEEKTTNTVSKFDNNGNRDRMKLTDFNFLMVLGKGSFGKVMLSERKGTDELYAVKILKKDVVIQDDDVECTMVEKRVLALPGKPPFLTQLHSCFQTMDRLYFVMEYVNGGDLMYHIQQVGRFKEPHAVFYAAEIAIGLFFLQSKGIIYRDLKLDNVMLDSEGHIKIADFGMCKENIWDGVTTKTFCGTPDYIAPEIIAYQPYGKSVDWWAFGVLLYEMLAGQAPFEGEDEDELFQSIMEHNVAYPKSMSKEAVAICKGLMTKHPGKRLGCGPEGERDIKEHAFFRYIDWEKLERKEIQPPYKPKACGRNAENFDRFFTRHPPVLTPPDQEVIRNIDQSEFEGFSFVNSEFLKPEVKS

In the case of Cn1cc(C2=C(c3coc4ccccc34)C(=O)NC2=O)c2cc(Br)ccc21 [BIP-135, 3-(5-bromo-1-methyl-1H-indol-3-yl)-4-(benzofuran-3-yl)pyrrole-2,5-dione], the “overall motor function (geotaxis and tube test)” value (Δ7 SMA KO mouse [1]) is reported as “did not improve the overall motor function”, the “percent of KO mice that completed the geotaxis test” value (Δ7 SMA KO mouse [1]; P12, p = 0.0315) is reported as “more KO animals treated with BIP-135 completed the geotaxis test” and the “latency to complete the negative geotaxis test” value (Δ7 SMA KO mouse [1]; p = 0.0683) is reported as “no significant treatment effects”. The “tolerability / toxicity in SMA KO animals” value (Δ7 SMA KO mouse [2]; 75 mg/kg IP, 100% DMSO as vehicle) was “did not appear to be toxic and was well-tolerated”, the “effect on SMA KO body weight versus vehicle” value (Δ7 SMA KO mouse [2]; 75 mg/kg once a day, p = 0.0435, after around P6) was “showed an improvement in body weight” and the IC50 (PKCβ2) was 219 nM. For the same compound, the IC50 (GSK-3) was […], the “increase in SMN levels compared to vehicle treated cells” value ([3]; 25 µM, western blot) was 7 fold and the “toxicity in SMA patient fibroblasts (bell-shaped dose-response)” value ([3]; higher concentrations) was “some toxicity at higher concentrations”. For the same compound, the “tube test parameters (time hanging, number of pulls, hind-limb strength score, tube test score)” value (Δ7 SMA KO mouse [4]) was “no significant treatment effect”, the “protection of HCA-treated cortical neurons (survival)” value ([5]; 20 µM, HCA 5 mM, MTT assay, HCA alone approximately 25 percent survival) was “about 80%” and the “protection in the HCA oxidative stress model” value ([5]; HCA 5 mM, MTT assay) was “able to protect at a lower concentration”. For the same compound, the “toxicity to neurons exposed to compound alone” value ([5]; absence of HCA) was “No significant toxicity”.
In the case of O=C1Cc2c([nH]c3ccc([N+](=O)[O-])cc23)-c2ccccc2N1 [alsterpaullone], the “elevation of SMN levels in vitro” value [6] is given as “shown to elevate SMN levels in vitro”.
In the case of CHIR98014, the “elevation of SMN levels in vitro” value [6] is given as “shown to elevate SMN levels in vitro”.
In the case of COc1ccc(CNC(=O)Nc2ncc([N+](=O)[O-])s2)cc1 [AR-A014418, reference compound], the “elevation of SMN levels in vitro” value [6] is listed as “shown to elevate SMN levels in vitro” and the “protection in the HCA oxidative stress model” value ([5]; HCA 5 mM, MTT assay) is listed as “provided some protection”.
